Results pooled from the literature.
Compare with care: the assays were run in different laboratories.
Effect on: cell growth or viability

Structure (SMILES) | cell line | test | setting | IC50
NC(=O)c1ccc2c(c1)C(=O)CCc1ccccc1C(=O)N2 | L6 |  |  | > 340 µM
CC(C)C[C@H](NC(=O)[C@H](Cc1ccccc1)NC(=O)c1cnccn1)B(O)O | NCI-H1838 | ATP luminescence |  | 0.053 µM
CC(C)=CCC/C(C)=C/COc1ccc2ccc(=O)oc2c1 | COLO 205 | MTT | 24 h | 55.1 µM
O=C1Nc2ccc(F)cc2C(=O)CCc2ccccc21 | L6 |  |  | 110 µM
O=C(c1ccccc1)c1cc2c(-c3ccccc3)c(O)ccc2o1 | L1210 |  | 48 h | 37 µM
CCN1CCN(c2ccc(Nc3cc(N(C)C(=O)Nc4c(Cl)c(OC)cc(OC)c4Cl)ncn3)cc2)CC1 | MDA-MB-453 | ATP luminescence | 96 h | > 1 µM
O=C1Nc2ccccc2C(=O)CCc2cc(O)ccc21 | L6 |  |  | 84 µM
Cc1ccc(-c2cc(COCc3ccc(C(C)C)cc3)c3cccnc3c2O)cc1 | MDA-MB-453 | MTS | 72 h | 0.9 µM
COc1ccc(/C=C\c2cc(OC)c(OC)c(OC)c2)cc1O | L1210 |  | 48 h | 0.0032 µM
Nc1nc(F)nc2c1ncn2[C@@H]1O[C@H](COP(=O)(O)O)[C@@H](O)[C@@H]1O | GISTT1 |  | 72 h | 0.53 µM
O=C1CCc2ccccc2CC(=O)c2ccccc2N1 | L6 |  |  | > 380 µM
O=C1C(=Cc2ccccc2)CN(C(=O)c2ccc(C(=O)N3CC(=Cc4ccccc4)C(=O)C(=Cc4ccccc4)C3)cc2)CC1=Cc1ccccc1 | L1210 |  |  | > 500 µM
C#C[C@]1(O)CC[C@H]2[C@@H]3CCC4=Cc5oncc5C[C@]4(C)[C@H]3CC[C@@]21C | GISTT1 | resazurin | 72 h | > 1 µM
CCN1C(=O)N(c2c(F)c(OC)cc(OC)c2F)Cc2cnc3[nH]c(CN4CCOCC4)cc3c21 | MDA-MB-453 | ATP luminescence | 96 h | 0.0764 µM
O=C1c2c(O)ccc(O)c2C(=O)c2c(NCCNCCO)ccc(NCCNCCO)c21 | GISTT1 | resazurin | 72 h | 0.42 µM
C=C[C@H]1C[N@@]2CC[C@H]1C[C@@H]2[C@@H](O)c1ccnc2ccc(OC)cc12 | MDCK-II | MTT | 48 h | 267 µM
CCC(=O)Nc1cc(Nc2nc(N3CCc4sccc4C3)c3cccnc3n2)c(OC)cc1N1CCOCC1 | NCI-H460 | MTT |  | > 50 µM
C[C@@H]1O[C@@H](O[C@H]2C[C@@H](O)[C@]3(CO)[C@H]4[C@H](O)C[C@]5(C)[C@@H](C6=CC(=O)OC6)CC[C@]5(O)[C@@H]4CC[C@]3(O)C2)[C@H](O)[C@H](O)[C@H]1O | GISTT1 | resazurin | 72 h | 0.21 µM
O=C(O)c1ccc2c(c1)C(=O)CCc1ccccc1C(=O)N2 | L6 |  |  | 220 µM
CC(C)C[C@H](NC(=O)[C@H](Cc1ccccc1)NC(=O)c1cnccn1)B(O)O | GISTT1 | resazurin | 72 h | < 0.07 µM

Structure (SMILES) | cell line | test | setting | IC50
CC(C)[C@H](N)C(=O)N1CCC[C@H]1B(O)O | RS4-11 | ATP luminescence | 24 h | 0.147 µM
C=CC(=O)Nc1cc(Nc2nc(N3CCOCC3)c3sccc3n2)c(OC)cc1N(C)CCN(C)C | NCI-H460 | MTT |  | > 50 µM
COc1ccc2c(c1)C(=O)CCc1ccccc1C(=O)N2 | L6 |  |  | 47 µM
N[C@@H](CC(=O)N1CCN(C(c2ccc(F)cc2)c2ccc(F)cc2)CC1)C(=O)N1Cc2ccccc2C1 | RS4-11 | ATP luminescence | 24 h | 28.3 µM
CC(C)[C@H](N)c1nc2cc(N3CCNCC3)sc2c(=O)[nH]1 | COLO 205 | MTT |  | > 10 µM
O=[N+]([O-])c1ccc(Cn2cc(Cn3c4ccccc4c4nc5ccccc5nc43)nn2)cc1 | INS1 | MTT | 24 h | > 100 µM
CCC1=C[C@@H]2CN(C1)Cc1c([nH]c3ccccc13)[C@@](C(=O)OC)(c1cc3c(cc1OC)N(C)[C@H]1[C@@](O)(C(=O)OC)[C@H](OC(C)=O)[C@]4(CC)C=CCN5CC[C@]31[C@@H]54)C2 | GISTT1 | resazurin | 72 h | 0.23 µM
COc1c2ccoc2c(OCC=C(C)C)c2oc(=O)ccc12 | COLO 205 | MTT | 72 h | > 100 µM
O=c1c(O)c(-c2cc(O)c(O)c(O)c2)oc2cc(O)cc(O)c12 | SCaBER | ATP luminescence | 72 h | 30.3 µM
COc1ccccc1C(=O)c1cc2c(-c3ccccc3)c(OC)ccc2o1 | L1210 |  | 48 h | > 50 µM
O=C1Nc2ccc(S(F)(F)(F)(F)F)cc2C(=O)CCc2ccccc21 | L6 |  |  | 2.8 µM
CC(C)[C@H](N)c1nc2cc(-c3cn[nH]n3)sc2c(=O)[nH]1 | COLO 205 | MTT |  | 3.79 µM
COc1cccc2c1C(=O)c1c(O)c3c(c(O)c1C2=O)C[C@@](O)(C(=O)CO)C[C@@H]3O[C@H]1C[C@H](N)[C@H](O)[C@H](C)O1 | GISTT1 | resazurin | 72 h | 0.31 µM
CC(C)n1c(/C=C/C(O)CC(O)CC(=O)O)c(-c2ccc(F)cc2)c2ccccc21 (stereo not drawn) | L1210 | MTS | 96 h | 2.3 µM
CC(=O)[C@]1(O)Cc2c(O)c3c(c(O)c2[C@@H](O[C@H]2C[C@H](N)[C@H](O)[C@H](C)O2)C1)C(=O)c1ccccc1C3=O | GISTT1 |  | 72 h | 0.09 µM
COc1cc(OC)cc(C(=O)c2cc3c(-c4ccccc4)c(OC)ccc3o2)c1 | L1210 |  | 48 h | > 50 µM
COc1cc(-c2oc3cc(O)cc(O)c3c(=O)c2O)ccc1O | SCaBER | ATP luminescence | 72 h | 43.2 µM
COc1cccc(C(=O)c2cc3c(-c4ccccc4)c(OC)ccc3o2)c1 | L1210 |  | 48 h | 10 µM
O=C1Nc2ccccc2C(=O)CCCc2ccccc21 | L6 |  |  | 130 µM
